The nature of assay [1]: inhibitors of TNFa-induced NFkB p65 translocation, primary screen, imaging, HUVEC, MLSMR starter and 10KST1 sets (AID 438;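 active means inhibition above 20% together with a positive visual image hit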;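 further: compound added about 3h40 before a 20 min TNFalpha stimulation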;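 on inhibition: signal is the nuclear over cytoplasmic p65 intensity ratio per well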). The following applies: HUVEC TNFa-induced p65 nuclear translocation; cell count: measured here: nuclei count (cytotoxicity indicator), at 2.08 µM; inhibition: at 2 µM, stronger effect = higher value, 0% TNFa-plus-vehicle, 100% no-TNFa wells.
Assay [2] is described as follows: inhibitors of mutant huntingtin aggregation, primary screen, imaging, exon1htt(103Q)mCFP cells, high-content imaging (AID 483;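 active means visual image review flags a hit and inhibition of aggregation exceeds 20%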;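 further: compound exposure lasted 3 days before fixation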;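 on nuclei count: percent of the per-plate median nuclei count of sample wells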). Particulars: exon1htt(103Q)mCFP cell line, aggregate imaging, at 2 µM; inhibition of aggregation: stronger effect = higher value; nuclei count: measured here: cell count, toxicity.
The nature of assay [3]: inhibitors of E-selectin induction by TNFa, primary screen, imaging, HUVEC, immunofluorescence, MLSMR starter and 10KST1 sets (AID 487;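 active means visually confirmed hit in the image check and inhibition above 20%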;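 on inhibition: signal is fraction of cell area covered by stained E-selectin grains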;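 on nuclei count: 100% = median nuclei count of all wells on the same plate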). The following applies: HUVEC TNFalpha-induced E-selectin immunofluorescence imaging, at 2 µM; inhibition: stronger effect = higher value; nuclei count: measured here: cell number, toxicity.
The target of assay [4] is Voltage-gated potassium channel subunit beta-2 (Rattus norvegicus) (UniProt P62483). As to the kind of experiment: KvBeta enzyme negative modulators, primary screen, biochemical, NADPH fluorescence (AID 622;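 active means fluorescence slope higher than the sample average by over 3 SD, cut at about -0.22 in these data, passing the limit was not always enough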;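 further: slope of raw intensity against log time taken from 70 to 1610 s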). The following applies: recombinant KvBeta, 4-cyanobenzaldehyde reduction, at 10 µM, stronger effect = higher value.
The target is the same in assay [5]. Kind of assay: KvBeta positive modulators, primary screen, biochemical, NADPH fluorescence (AID 623;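 active means NADPH fluorescence slope more negative than the mean of all samples by about 3 SD, 99.7% confidence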;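 further: fluorescence intensity change per second fitted from 20 to 320 s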). Particulars: Recombinant KvBeta, NADPH fluorescence decrease slope, 10 min; at 10 µM; stronger effect = lower value.
Assay [6] has as its target Alpha-2C adrenergic receptor (Homo sapiens) (UniProt P18825). Kind of assay: modulators of alpha2C/GIRK thallium flux, primary screen, cell-based, HEK293 alpha2C/GIRK1/2 (AID 624).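 Further: slope of fluorescence ratio to pre-addition baseline per second over 15 to 24 s.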 The following applies: thallium flux BTC fluorescence, at 10 µM, actives lie on both sides.
Assay [7] in a line: inhibitors of larval lipid processing in zebrafish, primary screen, whole organism, PED6 fluorescence, gall bladder and intestine (AID 686;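 active means a full or partial loss of lipid-probe fluorescence in the fish gall bladder, intestine or both, judged by eye; inactive means no fluorescence loss, or compound toxic to the fish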;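 further: signal comes from phospholipase A2 cleavage of quenched PED6 carried via bile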). Particulars: Zebrafish larvae PED6 lipid processing, fluorescence scoring; screened at 20 µM (by protocol). In a few lines: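 Doses: 20 µM single dose. Test system: live zebrafish larvae aged 5-7 days, whole organism. Quantity: five larvae per well. Measured by: By-eye fluorescence microscopy. Reagent: ingested quenched lipid PED6 at 100 nM. Read-out: visual per-well fluorescence inhibition score. Times: overnight exposure of larvae to compound plus PED6.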

Assay [8] in a line: inhibitors of Sendai virus-induced IRF3 signaling, primary screen, TLR/RLR signaling modifier project, cell-based, Sendai virus stimulus, luciferase, 10K MLSCN set (AID 602276;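 active means inhibition at or above 50% at 10 µM; inactive means inhibition below 50%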;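 further: firefly luciferase from ISG56 promoter only with Renilla not read in this screen; 0% = Sendai virus plus DMSO and 100% = medium plus DMSO without virus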). The following applies: HEK293 RL24 IRF3 luciferase reporter, at 10 µM, stronger effect = higher value. On the technique in general: In a reporter assay the amount or activity of a reporter protein is the signal.
The nature of assay [9]: inhibitors of poly I:C-induced TLR3 signaling, primary screen, cell-based, poly I:C stimulus, luciferase, 10K MLSCN set (AID 602277;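 active means inhibition of the reporter signal at or above 50%; inactive means inhibition below 50%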). Particulars: HEK293-TLR3 RL24 IRF3 luciferase reporter, at 10 µM, stronger effect = higher value.

These results are taken from PubChem BioAssay.

The source made the active and inactive calls.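 How the source made its calls, unless noted: active means fluorescence slope after compound addition differing from the mean of all screened samples at 99.7% confidence, in either direction; inactive means the rest.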

Alpha-2C adrenergic receptor (Homo sapiens), sequence (P18825 whole entry, looked up): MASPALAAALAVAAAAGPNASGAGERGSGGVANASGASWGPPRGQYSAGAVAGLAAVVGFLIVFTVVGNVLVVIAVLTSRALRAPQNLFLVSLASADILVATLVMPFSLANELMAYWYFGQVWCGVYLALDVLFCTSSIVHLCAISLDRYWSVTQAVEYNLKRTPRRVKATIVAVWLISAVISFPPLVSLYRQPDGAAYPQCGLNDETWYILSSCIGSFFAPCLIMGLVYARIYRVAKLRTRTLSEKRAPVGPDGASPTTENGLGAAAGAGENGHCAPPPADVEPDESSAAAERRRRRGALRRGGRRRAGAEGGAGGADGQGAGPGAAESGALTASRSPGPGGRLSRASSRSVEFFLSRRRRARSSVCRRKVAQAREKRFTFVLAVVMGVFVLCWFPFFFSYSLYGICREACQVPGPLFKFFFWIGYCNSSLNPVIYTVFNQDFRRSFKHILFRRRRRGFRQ
Voltage-gated potassium channel subunit beta-2 (Rattus norvegicus), sequence (P62483 whole entry, looked up): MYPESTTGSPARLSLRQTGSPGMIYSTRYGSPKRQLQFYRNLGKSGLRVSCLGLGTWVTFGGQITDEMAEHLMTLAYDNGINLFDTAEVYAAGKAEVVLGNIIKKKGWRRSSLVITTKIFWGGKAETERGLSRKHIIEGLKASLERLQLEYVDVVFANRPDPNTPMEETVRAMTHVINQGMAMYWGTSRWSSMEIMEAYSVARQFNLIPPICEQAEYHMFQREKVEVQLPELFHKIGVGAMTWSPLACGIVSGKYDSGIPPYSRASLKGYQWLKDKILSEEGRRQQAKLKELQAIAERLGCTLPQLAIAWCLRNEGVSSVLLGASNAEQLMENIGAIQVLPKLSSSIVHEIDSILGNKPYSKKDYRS

As to `CC1(C)C2CCC1(C)C(OC(=O)CSc1nc(N)cc(=O)[nH]1)C2` (centres undefined), in [1], the cell count was 473. The inhibition (in general, the drop in the measured response relative to a control, in per cent) in assay [1] is 6.5% (inactive); in assay [3], -343% (inactive); in [8], 3.84% (inactive); in [9], 8.04% (inactive). Further, the inhibition of aggregation in assay [2] was 4% (inactive). Besides, the results for the nuclei count in assay [2] and in [3] were 103% and 136%, respectively. In addition, in assay [4], the fluorescence slope was -0.367 (inactive). Moreover, in assay [5], the NADPH fluorescence slope is -4.6e-05 (inactive). Besides, the slope in assay [6] is 0.00448 (inactive). Also, in assay [7], the call was inactive.
`CCCc1ccccc1OCCNC(C)=O`: in [1], the cell count was found to be 585. Moreover, the inhibition in [1] was 9.6% (inactive); in assay [3] it was -76.7% (inactive); in assay [8] it was -4.34% (inactive); in assay [9], 3.6% (inactive). The inhibition of aggregation in assay [2] is 18.6% (inactive). Moreover, the nuclei count amounted to 116% in assay [2] and 105% in assay [3]. The fluorescence slope in [4] is -0.366 (inactive). In assay [5], the NADPH fluorescence slope was -3.9e-06 (inactive). Also, the slope in [6] is 0.00527 (inactive). Besides, the outcome in assay [7] was inactive.
With `COC(=O)c1sccc1NC(=O)c1ccco1`, in [1], the cell count turned out to be 474. Also, the inhibition was -11.9% (inactive) in assay [1], 19.6% (inactive) in [3], 2.56% (inactive) in assay [8] and -4.04% (inactive) in assay [9]. In assay [2], the inhibition of aggregation is 8.2% (inactive). Also, the nuclei count was 90.7% in [2] and 89.7% in [3]. Moreover, the fluorescence slope in assay [4] was -0.44 (inactive). In addition, in [5], the NADPH fluorescence slope is -3.5e-05 (inactive). Moreover, the slope in assay [6] is 0.00438 (inactive). Besides, the outcome in assay [7] was “active; weak signal in gallbladder only”.
`CCN(CC(=O)Nc1ccc2c(c1)OCCO2)Cc1cc(=O)oc2cc(C)c(C)cc12`: the cell count in assay [1] is 337. The inhibition in assay [1] was -9.6% (inactive); in assay [3], -2.6% (inactive); in assay [8] it was 25.7% (inactive); in assay [9], 16.9% (inactive). Further, the inhibition of aggregation in [2] is 8.8% (inactive). Also, the nuclei count is 96.4% in assay [2] and 119% in [3]. Also, the fluorescence slope in assay [4] is -0.474 (inactive). The NADPH fluorescence slope in assay [5] is -3.1e-05 (inactive). Moreover, the slope in [6] was 0.00545 (inactive). In addition, the molecule was classed as inactive in assay [7].
`COc1cccc(OCc2nnc(SCC(=O)OCc3ccccc3)o2)c1`: the cell count in assay [1] turned out to be 328. The inhibition was 3.3% (inactive) in [1], -31.4% (inactive) in assay [3], 10.1% (inactive) in assay [8] and 7.69% (inactive) in assay [9]. For the same molecule, the inhibition of aggregation in [2] was 1.6% (inactive). Moreover, the values for the nuclei count in assay [2] and in [3] were 99.2% and 108%, respectively. Besides, the fluorescence slope in [4] was -0.267 (inactive). Moreover, the NADPH fluorescence slope in assay [5] was -4.9e-06 (inactive). Besides, the slope in assay [6] is 0.00652 (inactive). In addition, the molecule was classed as inactive in assay [7].
With `O=C(COc1ccc(S(=O)(=O)NC2CCCCC2)cc1)NCc1ccccn1`, in assay [1], the cell count is 400. Besides, the inhibition is -5.1% (inactive) in assay [1], -8.3% (inactive) in assay [3], -5.78% (inactive) in assay [8] and 1.29% (inactive) in [9]. Also, the inhibition of aggregation in assay [2] was -2.7% (inactive). Also, the nuclei count was determined as 101% in [2] and 107% in assay [3]. Besides, in [4], the fluorescence slope was -0.401 (inactive). For the same molecule, the NADPH fluorescence slope in assay [5] was -1.8e-06 (inactive). Also, the slope in [6] was 0.00588 (inactive). Moreover, in assay [7], the outcome was inactive.
On to `c1ccc2c(-c3nc(-c4ccncc4)no3)cccc2c1`, for which the cell count in assay [1] was 313. Also, the inhibition is -1.1% (inactive) in [1], -210% (inactive) in assay [3], -14.2% (inactive) in assay [8] and -43.8% (inactive) in assay [9]. In addition, the inhibition of aggregation in [2] is -4.5% (inactive). Also, the nuclei count in [2] was 88.4%; in assay [3], 118%. For the same molecule, the fluorescence slope in assay [4] is -0.442 (inactive). The NADPH fluorescence slope in [5] is -3.1e-05 (inactive). Besides, the slope in [6] is 0.00497 (inactive). The molecule was classed as inactive in assay [7].
Take `COc1cc(NC(=O)Nc2cccc(C(C)=O)c2)cc(OC)c1OC`: in assay [1], the cell count was found to be 674. The inhibition in assay [1] was -9.3% (inactive); in assay [3], -136% (inactive); in assay [8], 14% (inactive); in [9], 12.9% (inactive). The inhibition of aggregation in assay [2] was -22% (inactive). Moreover, the nuclei count in assay [2] is 99.7%; in assay [3], 97.7%. Moreover, the fluorescence slope in assay [4] is -0.438 (inactive). Besides, the NADPH fluorescence slope in assay [5] is -4.1e-05 (inactive). The slope in assay [6] was 0.00508 (inactive). The result in [7] was inactive.
`O=C(c1ccccc1)c1ccc(N2CCNCC2)cc1`: in assay [1], the cell count came to 395. Also, the inhibition in [1] was 4.3% (inactive); in [3], 2.4% (inactive); in [8] it was -41.5% (inactive); in assay [9], -73.5% (inactive). In addition, in assay [2], the inhibition of aggregation is -14.4% (inactive). The nuclei count in assay [2] stood at 92.6%; in assay [3], 102%. The fluorescence slope in assay [4] was -0.518 (inactive). Further, the NADPH fluorescence slope in assay [5] was 5.3e-06 (inactive). Also, in assay [6], the slope is 0.00569 (inactive). Moreover, the molecule was classed as inactive in assay [7].
As for `Cn1c(=O)c2c(nc(N3CCN(c4ccccc4)CC3)n2CCCc2ccccc2)n(C)c1=O`, in assay [1], the cell count turned out to be 702. Also, the inhibition in [1] is 1.4% (inactive); in [3], 20.4% (inactive); in [8] it was 10.7% (inactive); in assay [9], -10.5% (inactive). Moreover, the inhibition of aggregation in assay [2] was -15.2% (inactive). The results for the nuclei count in assay [2] and in [3] were 99.1% and 96.5%, respectively. For the same molecule, in assay [4], the fluorescence slope was -0.339 (inactive). Further, in [5], the NADPH fluorescence slope was -3.2e-05 (inactive). Further, the slope in assay [6] was 0.00552 (inactive). In addition, in [7], the call was inactive.
For `CSc1nnc(-c2ccccc2)n1C`, in assay [1], the cell count amounted to 645. The inhibition was -13.1% (inactive) in assay [1], -16.6% (inactive) in assay [3], 16.8% (inactive) in assay [8] and 17.4% (inactive) in assay [9]. Further, the inhibition of aggregation in assay [2] is -35.1% (inactive). For the same molecule, the nuclei count in assay [2] came to 111%; in assay [3], 108%. For the same molecule, the fluorescence slope in [4] was -0.398 (inactive). For the same molecule, the NADPH fluorescence slope in [5] was -6.9e-06 (inactive). For the same molecule, the slope in assay [6] was 0.00519 (inactive). In addition, the molecule was called inactive in assay [7].
As to `Cn1c(C(=O)OC(C(=O)NC2CCCC2)c2cccnc2)cc2sccc21` (centres undefined), the cell count in assay [1] was 495. The inhibition was 4% (inactive) in assay [1], -76.7% (inactive) in assay [3], 18.1% (inactive) in [8] and 15.4% (inactive) in [9]. The inhibition of aggregation in assay [2] is 9.5% (inactive). The values for the nuclei count in [2] and in [3] were 100% and 102%, respectively. The fluorescence slope in assay [4] is -0.437 (inactive). In assay [5], the NADPH fluorescence slope is -5.4e-05 (inactive). In addition, in [6], the slope is 0.00446 (inactive). In assay [7], the outcome is “active; weak signal in gallbladder and intestine”.
